# Most compounds without a hit are left out; they make up all but 3.8% or so of the library.
# CHO parental Ca = counter-screen: ATP calcium response change in parental CHO cells; parental CHO-K1, ATP-induced calcium, Fluo-8 fluorescence; inhibition, % at 5.6 µM; 330,000 tested, 0.63% active; AID 463079;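 active = inhibition above that plate's mean sample inhibition plus 3 SD, cut at about 26% in these data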;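 note: 0% = ATP-challenged DMSO wells and 100% = DMSO wells without ATP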
#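 test system = CHO parental line | reagent = ATP stimulus | measured by = intracellular calcium via Fluo-8 no-wash fluorescent dye | control set = ATP and no-ATP DMSO wells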
# OX1R antag-1 = blocks the human orexin 1 receptor. CHO/OX1R cells, Fluo-8 calcium fluorescence, orexin A. inhibition, % at 5 µM. 330,000 tested, 0.43% active;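 active = inhibition above its plate's threshold, mean inhibition of all tested compounds on the plate plus 3 SD, cut at about 37% in these data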;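 note: 0% = orexin A challenge wells and 100% = SB-334867-A antagonist wells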
# Target sequence (O43613 whole entry, looked up): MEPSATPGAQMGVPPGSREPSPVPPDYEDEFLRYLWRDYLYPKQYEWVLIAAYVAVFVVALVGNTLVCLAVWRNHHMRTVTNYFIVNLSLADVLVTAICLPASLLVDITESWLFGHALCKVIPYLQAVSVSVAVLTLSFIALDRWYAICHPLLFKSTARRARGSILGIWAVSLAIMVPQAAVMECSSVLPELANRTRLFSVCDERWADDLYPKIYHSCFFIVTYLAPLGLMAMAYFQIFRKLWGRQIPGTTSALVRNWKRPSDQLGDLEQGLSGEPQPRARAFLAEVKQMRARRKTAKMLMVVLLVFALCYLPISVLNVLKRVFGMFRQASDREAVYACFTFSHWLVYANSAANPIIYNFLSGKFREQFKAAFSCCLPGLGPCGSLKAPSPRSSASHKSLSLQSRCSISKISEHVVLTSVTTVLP
# GPR7 antagonist = blocks human GPR7 receptor signaling. P48145. GPR7-expressing cells, fluorescence antagonist assay. inhibition, % at 4.4 µM. 290,000 tested, 1.1% active. AID 1861; in the data active = inhibition above about 16%, passing the limit was not always enough;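 note: cells stimulated with the agonist NPW; 0% = agonist with vehicle and 100% = vehicle without agonist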
# OX1R antag-2 = blocks the human orexin 1 receptor; inhibition, % at 6.6 µM; AID 485270; OX1R-expressing cells, FRET antagonist read-out; 330,000 tested, 1.8% active; O43613; in the data active = inhibition mostly above about 38%, no sharp cut-off; inactive = mostly below about 40%;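 note: 0% = agonist challenge alone and 100% = reference antagonist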
# MPTP inh = permeability transition pore inhibition. isolated mouse mitochondria, Ca2+ swelling absorbance, 30 min. inhibition, % at 10 µM. 360,000 tested, 1.4% active. AID 602449;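 active = inhibition of 50% or more, scaled per plate between neutral and stimulator controls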;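 note: 0% = DMSO wells given calcium and 100% = 1 mM EGTA wells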
# GPR7 antag cf = confirmation of human GPR7 antagonists; shares compounds with GPR7 antagonist; GPR7-expressing cells, calcium fluorescence antagonist mode; inhibition, % at 4.4 µM; 2,400 tested, 52% active; AID 1952; in the data active = inhibition above about 24%;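 note: stimulated with the GPR7 agonist NPW; 0% = agonist plus vehicle and 100% = vehicle alone without agonist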
# MCHR1 antagonist = antagonizes human MCHR1, a GPR7 antagonist counter-screen. shares compounds with GPR7 antagonist. MCHR1-expressing cells, fluorescence antagonist assay. inhibition, % at 4.4 µM. 2,400 tested, 62% active; in the data active = inhibition above about 22%;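 note: 0% = vehicle with agonist and 100% = vehicle without agonist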
# OX1R Fluo8 conf = confirmation of human orexin 1 receptor antagonists; 1,100 tested, 38% active; CHO/OX1R cells, orexin A calcium Fluo-8 fluorescence; inhibition, % at 5 µM; AID 492963; shares compounds with OX1R antag-1; in the data active = inhibition above about 29%;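 note: 0% = agonist challenge alone and 100% = reference antagonist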
# CHO Ca triplic = signal in parental CHO cells, OX1R antagonist counter-screen. parental CHO-K1, ATP-induced calcium, Fluo-8 fluorescence. shares compounds with OX1R antag-1. inhibition, % at 5.6 µM. 1,100 tested, 9.3% active. AID 492965;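 active = inhibition above a per-plate limit, the mean inhibition of that plate's test compounds plus 3 SD, cut at about 25% in these data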;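 note: 0% = ATP challenge with DMSO and 100% = DMSO without ATP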
# Active calls of the source: *; / = no result given; ! = a repeat was not active.
SMILES,CHO parental Ca,OX1R antag-1,GPR7 antagonist,OX1R antag-2,MPTP inh,GPR7 antag cf,MCHR1 antagonist,others
Cc1ccc(CN(C(=O)c2c(F)cccc2F)C2CC(C)(C)NC(C)(C)C2)o1,-0.5,-12.4,25.0*,12.0,-1.8,8.7,2.9,
Cc1ccc(Nc2nc(N)nc(CSc3nc(C)cc(C)n3)n2)cc1,-20.2,-34.0,25.7*,38.1,0.5,15.2,14.5,
COc1c(O)cc2c(c1O)[C@@H]1O[C@H](CO)[C@@H](O)[C@H](O)C1OC2=O (some centres not stated),-8.5,-12.9,/,13.1,8.6,/,/,
COCCNc1nc(NCc2ccc(C)cc2C)c2sccc2n1,/,/,/,/,1.3,/,/,
N=c1c(C(=O)NC2CCCCC2)cc2c(=O)n3ccccc3nc2n1CCc1ccccc1,-4.5,-1.0,31.8*,31.2,-0.5,39.2*,24.5*,
CCc1nc(NCCC(C)C)c(C#N)c2c1CCCC2,-5.9,-11.3,-1.4,-5.1,-4.2,/,/,
COC(=O)C1CCCCN1C(=O)c1ccc2oc(C(C)C)nc2c1 (configuration not stated),2.3,-46.2,25.8*,24.1,0.9,6.4,2.7,
CCS(=O)(=O)c1ncc(Cl)c(C(=O)Nc2ccc(C)cc2)n1,26.0,28.3,53.2*,51.0,0.6,52.1*,84.2*,OX1R Fluo8 conf=32.0*;CHO Ca triplic=20.4
Cc1ccc(C(CC(=O)N2CCNCC2)c2ccccc2)c(O)c1C (configuration not stated),-4.2,34.4,33.2*,2.3,0.4,22.1,20.6,OX1R Fluo8 conf=41.0*;CHO Ca triplic=31.3*
O=C(Nc1cccc(C(F)(F)F)c1)Nn1cnnc1,/,/,-3.9,/,0.5,/,/,
O=C(CN1CCC(c2nc3ccccc3s2)CC1)NCc1cccs1,3.8,51.8*,48.1*,2.6,2.2,39.2*,57.5*,OX1R Fluo8 conf=-5.4;CHO Ca triplic=-1.9
CC(=O)N1c2ccccc2NC2=C(C(=O)CC(C)(C)C2)C1c1cccn1C (configuration not stated),3.8,-5.1,-3.2,35.0,0.4,/,/,
CCCC(=O)Nc1ccc(-c2nc3cc(C)c(C)cc3o2)cc1,-0.4,44.9,-7.3,12.9,2.4,/,/,OX1R Fluo8 conf=5.6;CHO Ca triplic=9.4
CSCC[C@H](NC(=O)N1CCn2c1nc1ccccc12)C(=O)NCc1ccco1,-21.0,-13.5,-5.3,4.3,-0.6,/,/,
COC(=O)C1=C(C)N(Cc2cccnc2)C(=O)/C1=C\c1sccc1C,-13.3,-39.1,-15.3,18.1,1.9,/,/,
CCCCCc1ccc(-c2cn(Cc3ccc([N+](=O)[O-])cc3)nn2)cc1,-5.0,-20.5,33.4*,18.5,1.8,36.6*,57.3*,
CC(CCn1cccn1)NC(=O)c1cc(COc2ccc(F)cc2Cl)on1 (configuration not stated),-9.9,-26.3,33.8*,-3.6,1.0,-7.2,13.6,
Cn1cccc1C(=O)NC(=O)COC(=O)CNC(=O)CNC(=O)c1ccc(Cl)cc1Cl,-21.6,-10.5,27.4*,16.0,-0.8,8.1,1.2,
Cc1ccc(-c2[nH]ncc2/C=N/n2c(COc3ccccc3)nc3ccccc3c2=O)cc1,-13.9,-4.1,0.0,26.7,-1.3,/,/,
CCOC(=O)C1=C(CSc2nc3ccccc3s2)NC(=O)NC1c1ccc(OC)cc1 (configuration not stated),-18.2,-15.2,4.0,31.4,4.1,/,/,
CC(C)CNC(=O)/C=C/C=C/CCCC/C=C/c1ccc2c(c1)OCO2,-13.7,-9.7,/,4.0,-0.8,/,/,
CN(C)C(=O)C1C2NC(=S)N(c3cccc(Cl)c3)C1(C)Oc1ccc(Cl)cc12 (configuration not stated),-7.2,3.4,1.4,20.5,-3.2,/,/,
COc1ccc(-n2c(=S)[nH]c3cc(C(=O)Nc4ccc(C)c(F)c4)ccc3c2=O)c(OC)c1,15.0,21.2,12.8,44.4,3.0,/,/,OX1R Fluo8 conf=16.0;CHO Ca triplic=15.1
Cc1c(Cl)sn(-c2ccc(Cl)cc2)c1=O,/,/,24.8*,/,1.9,73.2*,90.6*,
CCOc1ccc(S(=O)(=O)Nc2nc3ccccc3nc2-n2ccc(=NC(=O)c3ccccc3C)cc2)cc1,-6.3,0.1,22.9*,3.2,4.8,-7.7,-1.5,
SMILES,CHO parental Ca,OX1R antag-1,GPR7 antagonist,OX1R antag-2,MPTP inh,GPR7 antag cf,MCHR1 antagonist,others
CCCCc1noc2c1/C(=N\O)CC(c1ccccc1)C2 (configuration not stated),14.8,5.4,41.0*,11.5,0.9,36.5*,23.5*,
COc1ccc(CCN(C)CC(O)COc2ccc(C(C)=O)cc2OC)cc1OC (configuration not stated),-2.5,-15.9,-15.1,18.3,-0.2,/,/,
O=C(COC(=O)c1cc(S(=O)(=O)N2CCOCC2)cs1)c1ccccc1,-11.0,-16.1,25.5*,6.9,1.2,9.3,11.4,
CCOC(=O)C1CCN(CCC(=O)Nc2ccccc2)CC1,-9.8,-3.6,51.4*,13.4,0.1,3.4,-3.5,
CCN(CC)c1ccc(S(=O)(=O)N2CCOCC2)cc1NC(=O)CSC(=S)N1CCCC1,-4.1,-37.4,44.3*,-8.7,-0.3,24.4*,48.4*,
CS(=O)(=O)c1ccc(NCCc2ccc(S(N)(=O)=O)cc2)c([N+](=O)[O-])c1,0.3,-11.1,1.7,63.7,0.1,/,/,
COc1ccc(S(=O)(=O)Nc2ccc(S(=O)(=O)N3CCCCC3)cc2)cc1,22.2,30.9,-8.4,17.5,-1.6,/,/,OX1R Fluo8 conf=15.0;CHO Ca triplic=-0.7
O=C(Nc1ccc(C(=O)NCCCN2CCN(c3ccc(F)cc3)CC2)cc1)C1=CSCCO1,17.4,28.3,36.4*,0.5,-0.4,55.6*,73.9*,OX1R Fluo8 conf=43.8*;CHO Ca triplic=27.2*
CC(=O)Oc1ccc(C(c2ccc(OC(C)=O)cc2)c2ccccn2)cc1,1.4,-0.7,66.3*,4.5,1.4,76.2*,46.6*,
CCN1CCN(c2oc(COc3ccc(Cl)cc3)nc2C#N)CC1,8.4,-25.5,0.4,0.7,0.9,/,/,
Cc1cccc2cc(C3CC(c4ccco4)=NN3S(C)(=O)=O)c(Cl)nc12 (configuration not stated),-16.6,-5.9,21.9*,10.0,0.3,2.4,11.5,
COc1ccccc1NC(=S)Nc1ccccc1F,-8.6,2.7,4.7,19.4,-1.2,/,/,
CC1CN/C(=C\C(=O)c2ccccc2)C(=O)N1 (configuration not stated),6.1,-8.5,29.9*,65.4,-3.0,1.9,1.6,
CCOc1ccc(N2C(=O)CC(NCCc3ccncc3)C2=O)cc1 (configuration not stated),-8.4,9.6,-11.2,11.2,-1.0,/,/,
